Measured values pooled from the literature.
Protocols differ between the studies behind these lines.
Target: Mitogen-activated protein kinase kinase kinase kinase 4 (MAP4K4, Homo sapiens, UniProt O95819)

SMILES	test	conditions	endpoint	result
CN(C(=O)c1ccccc1)c1cc(N(C)c2ccc3c(c2)CCc2ccc(C(=O)NCCN4CCOCC4)cc2C3=O)ccc1F	cell-free assay, competition with immobilised ligand	1 µM	remaining binding	100%
Cc1ccc(Nc2nccc(N(C)c3ccc4c(C)n(C)nc4c3)n2)cc1S(N)(=O)=O	enzyme activity, inhibitor	0.5 µM	remaining activity	77.4%
CO[C@@H](C)c1c(Nc2ccc([C@H](N(C)C(=O)C3CCS(=O)(=O)CC3)C(F)(F)F)cc2)cnc2cc(Cl)nn12	cell-free assay, competition with immobilised ligand	1 µM	remaining binding	100%
CC/C(=N\NC(=O)NCc1cccc(O)c1)c1ccc(O)c(C)c1O	enzyme activity, inhibitor	0.1 µM	inhibition	3.8%
CCCS(=O)(=O)Nc1ccc(F)c(C(=O)c2c[nH]c3ncc(-c4ccc(Cl)cc4)cc23)c1F	enzyme activity, inhibitor	1 µM	inhibition	< 10%
CCCCN(CCCC)C(=O)CN1C[C@H](c2cc(OC)c3c(c2)OCO3)[C@@H](C(=O)O)[C@@H]1CC(C)(C)CCC	cell-free assay, competition with immobilised ligand	1 µM	remaining binding	100%
COc1cc2ncnc(Nc3ccc(Oc4ccccc4)c(C)c3C)c2cc1OC	enzyme activity, inhibitor	1 µM	inhibition	-3%
Oc1cccc(-c2nc(N3CCOCC3)c3oc4ncccc4c3n2)c1	cell-free assay	0.5 µM	remaining signal	91.4%
Cc1sc(C(=O)NC2COC2)cc1-n1cc(NC(=O)Nc2c(F)cccc2Cl)cn1	enzyme activity, inhibitor	10 µM	remaining activity	93.4%
Cc1c(NC(=O)c2cc(C(N)=O)nc3cc(F)ccc23)c(C(F)(F)F)nn1Cc1ccc(C(C)(C)C)cc1	cell-free assay, competition with immobilised ligand	1 µM	remaining binding	76%
CC(C)(C)c1nc(-c2cccc(NS(=O)(=O)c3c(F)cccc3F)c2F)c(-c2ccnc(N)n2)s1	enzyme activity, inhibitor, radiometric	1 µM	remaining activity	95%
CSc1nc(C)c(-c2ccnc(Nc3ccc(N4CCOCC4)cc3)c2)[nH]1	enzyme activity, inhibitor	10 µM	inhibition	77.9%
O=C(NC[C@@H]1[C@H]2CN(C(=O)OCc3cc(C(F)(F)F)cc(C(F)(F)F)c3)C[C@@H]12)c1ccc2[nH]nnc2c1	cell-free assay, competition with immobilised ligand	1 µM	remaining binding	100%
CN1CC(Oc2cnc(C#N)cc2-c2ccn3nc(NC(=O)C4CC4)cc3c2)C1	enzyme activity, inhibitor	1 µM	inhibition	13%
Oc1ccc(-c2nc(-c3ccncc3)c(-c3ccc(F)cc3)[nH]2)cc1	cell-free assay	0.5 µM	remaining signal	86.5%
Nc1ncnc2occ(-c3ccc(NC(=O)Nc4cc(C(F)(F)F)ccc4F)cc3)c12	cell-free assay, inhibitor	20 µM	remaining signal	0%
CS(=O)(=O)CCNCc1ccc(-c2ccc3ncnc(Nc4ccc(OCc5cccc(F)c5)c(Cl)c4)c3c2)o1	cell-free assay	0.5 µM	remaining signal	111%
COc1cc(Cl)c(C(=O)N[C@@H](CN[C@H]2CC[C@@H](N)CC2)Cc2ccc(C#N)cc2)cc1-c1ccc(CN[C@H](C)c2ccc(C)cc2)o1	enzyme activity, inhibitor	1 µM	remaining activity	96%
